Source: PubChem
UPR CHOP act: activators of apoptotic CHOP UPR arm, primary screen, cell-based, CHO-CHOP luciferase reporter, luminescence, uHTS; 330,000 compounds, 0.34% hits; AID 449763, 2010; activation, % at 10 µM; UPR activation; percent of tunicamycin response over DMSO baseline;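 active = at 10 µM dose, activation of 40% or more, normalized to positive control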;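 note: 100% = tunicamycin at 10 µg/mL and 0% = DMSO alone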
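Assay system: CHO cells with stable CHOP pathway luciferase reporter; Buffer or medium: F12 plus 10% serum; Times: 16-18 h cell attachment, then 6 h compound exposure, 37 °C; Signal: luciferase luminescence; Read-out basis: percent activation relative to tunicamycin control; Control set: tunicamycin high control, DMSO low control.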
697 NFkB inh: inhibitors of PMA/ionomycin-induced NF-kB reporter, 697 cells, primary screen, B-cell NF-kB inhibitor project, cell-based, luminescence, uHTS; inhibition, % at 4 µM; 697 B-cell NF-kB luciferase reporter, 16 h; 330,000 compounds, 0.33% hits; in the data active = inhibition above about 35%
CHOP inh: inhibitors of CHOP promoter induction, primary screen, cell-based, unfolded protein response, luciferase reporter. CHO-K1 CHOP-promoter luciferase, tunicamycin-induced, 15-18 h. 220,000 compounds, 3.8% hits. inhibition, % at 10 µM;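 active = compounds that reduced the stress-induced luciferase reporter signal by more than about 70% of percent inhibition, limit read from the data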;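 note: 0% = tunicamycin plus vehicle and 100% = wells without tunicamycin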
UPR XBP1 act: activators of adaptive XBP1 UPR arm, primary screen, cell-based, CHO-XBP1 luciferase reporter, luminescence, uHTS. IRE1-XBP1 UPR activation; percent of tunicamycin response, DMSO as zero. activation, % at 20 µM. 330,000 compounds, 0.33% hits;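 active = versus positive control, 20 µM dose yields 30% or more activation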;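 note: 100% = tunicamycin at 10 µg/mL and 0% = DMSO only wells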
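Material – CHO cell line with stable XBP1 luciferase reporter · Buffer or medium – F12 plus 10% FBS · Compound – single point, 20 µM final compound, 1% DMSO · Schedule – 16-18 h cell attachment at 37 °C, then 6 h compound exposure · Signal – Steady-Glo luminescence read · Benchmarks – high control tunicamycin 10 µg/mL final, low control DMSO vehicle only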
Jurkat NFkB inh: inhibitors of induced NF-kB luciferase reporter, primary screen, TCR NF-kB activation inhibitor project, cell-based, luminescence, uHTS. Jurkat, PMA/ionomycin-induced NF-kB luciferase reporter. inhibition, % at 4 µM. 330,000 compounds, 0.53% hits. AID 435003, 2010; in the data active = inhibition above about 50%
697 NFkB conf: PMA/ionomycin-induced NF-kB reporter inhibitors, 697 retest, confirmation, B-cell NF-kB inhibitor project, cell-based, luminescence, single concentration. 697 B-cell NF-kB luciferase, 16 h. AID 449746, 2010. shares compounds with 697 NFkB inh. 2,000 compounds, 35% hits. inhibition, % at 4 µM; in the data active = inhibition mostly above about 28%, no sharp cut-off; inactive = mostly below about 22%
* = called active by the depositor; i = inactive; . = no result given. Only a selection was taken, and hits are over-represented in it overall.

SMILES | UPR CHOP act | 697 NFkB inh | CHOP inh | UPR XBP1 act | Jurkat NFkB inh | 697 NFkB conf
CCOc1ccc(-c2nnc(SCC(=O)Nc3cc(C)on3)o2)cc1 | -5 | 35 | 77* | -3 | -17 | 41*
CC(C)n1cc(/C=N/Nc2ccc(C(=O)O)cc2)c2ccccc21 | -4 | -305 | . | -10 | 7 | -10
O=C(c1cccc(S(=O)(=O)N2CCOCC2)c1)N1CCCC1 | 0 | 36* | 7 | -1 | 6 | 8
CC(C)c1ccc(N2C(=O)CC(Sc3ncn[nH]3)C2=O)cc1 (centres undefined) | 2 | 16 | -52 | 0 | 0 | .
COc1ccc(OC)c(S(=O)(=O)Nc2ccc(-c3ccc4nnc(C)n4n3)cc2)c1 | 1 | 50* | . | 6 | 9 | 39*
Cc1[nH]c2ccccc2c1/C=N/Nc1nc(Nc2ccccc2)nc(N2CCOCC2)n1 | 15 | 49* | -79 | 10 | 49 | 55*
CCOC(=O)c1c(C)[nH]c(N=Nc2ccc(C)cc2)c1C | 5 | -263 | 91* | 12 | -140 | -119
Cc1ccccc1NC(=O)/C(C#N)=C\c1cc(C)n(-c2ccc(C(=O)O)cc2)c1C | 1 | 40* | 5 | 0 | 5 | 3
CCOc1ccc(OCC)c(NC(=O)CCNS(=O)(=O)c2cc(Br)cnc2N)c1 | -1 | -1 | . | -3 | 1 | .
CC(C)(C)NC(=O)NC(=O)COC(=O)COc1ccc(Cl)cc1Cl | -1 | 3 | 32 | 1 | -3 | .
CCCN=C1N(C)C[C@@H]2[C@@H]3C(=O)N(Cc4ccccc4)C(=O)[C@@H]3[C@](Cc3ccccc3)(C(=O)OC)N12 | 1 | 6 | . | 3 | . | .
c1ccc(CSc2ncccn2)cc1 | 2 | -16 | 37 | 4 | -11 | .
CCOC(=O)C1=C(N)n2c(s/c(=C\c3cccnc3)c2=O)=C(C(=O)OC)C1c1cccnc1 (centres undefined) | 0 | 37* | . | 10 | 10 | 6
O=c1cc(N2CCN(c3cccc(Cl)c3)CC2)[nH]c(=O)n1C1CCCCC1 | -3 | 43* | 74* | 6 | 47 | 29
CC(C)(C)CN1C(N)=NC[C@@H]1Cc1ccc(O)cc1 | -2 | 44* | 20 | 2 | 2 | 15
CC(=O)Oc1c(S(=O)(=O)c2ccc(C)cc2)c(C)nn1C(C)(C)C | 1 | -41 | 50 | -2 | -16 | .
O=C(Nc1ccccc1)c1cc(S(=O)(=O)NCc2ccncc2)ccc1Cl | 0 | -25 | . | -2 | 6 | .
CC(C)(C)OC(=O)N1CCC(Cc2cc(-c3ccc(Cl)cc3)no2)(C(=O)O)CC1 | -1 | 16 | . | 2 | -4 | .
COc1ccc(NC(=O)c2ccc(COc3ccccc3Br)o2)cc1OC | -2 | 43* | 40 | 1 | 2 | 5
CCCC(=O)Nc1ccc(C(=O)Nc2cccc(OC)c2)cc1 | 0 | 7 | -37 | 1 | -20 | .
Cc1cccc(NC(=O)CSc2nnc(-c3cc(C)n(-c4ccccc4)c3C)o2)c1C | -7 | 71* | 91* | -5 | -12 | 25
CC(C)c1ccc(N(C(=O)c2csnn2)C(C(=O)NC2CCCC2)c2cccnc2)cc1 (centres undefined) | -1 | 18 | . | -4 | 1 | .
O=C(CC1C(=O)NCCN1Cc1c(F)cccc1Cl)NCCCn1cccn1 (centres undefined) | -1 | 12 | -4 | 1 | 13 | .
O=C(COc1ccc(Cl)c(Cl)c1)NN1C(=O)C2C(C1=O)C1C=CC2C12CC2 (centres undefined) | 1 | 0 | 21 | -1 | -8 | .
CC(=O)N1N=C2c3ccccc3CCC2C1c1cccs1 (centres undefined) | 1 | -6 | 17 | 0 | -3 | .
CCOc1ccc(-n2c(SCC)nc3c(c2=O)SCC3)cc1 | 0 | 9 | 56 | -1 | 5 | .
O=c1c2ccccc2oc2ccc(-c3ccc4cc[nH]c4c3)cc12 | 2 | -498 | . | -4 | -3 | i
NNc1nc2c(F)cccc2s1 | 3 | -42 | -9 | 0 | -38 | .
CC1Sc2ccc(S(=O)(=O)N3CCC(C(=O)N(C)Cc4ccccc4)CC3)cc2NC1=O (centres undefined) | -1 | -51 | . | -12 | 15 | .
